Assay results as given in paper PMC6226115 (Clinical and Translational Science, 2018).
Entries after “also recorded” stand apart in the source; their conditions may differ.

How the values were obtained:
GlyT1 = target: T1, GlyT1 (Rattus norvegicus, UniProt P28572); assay: Inhibition of [3H]-glycine uptake in rat primary cortical neurons; format: cell-based; details: IC50, inhibition of [3H]-glycine uptake, mean
T1 sequence (P28572 1-638): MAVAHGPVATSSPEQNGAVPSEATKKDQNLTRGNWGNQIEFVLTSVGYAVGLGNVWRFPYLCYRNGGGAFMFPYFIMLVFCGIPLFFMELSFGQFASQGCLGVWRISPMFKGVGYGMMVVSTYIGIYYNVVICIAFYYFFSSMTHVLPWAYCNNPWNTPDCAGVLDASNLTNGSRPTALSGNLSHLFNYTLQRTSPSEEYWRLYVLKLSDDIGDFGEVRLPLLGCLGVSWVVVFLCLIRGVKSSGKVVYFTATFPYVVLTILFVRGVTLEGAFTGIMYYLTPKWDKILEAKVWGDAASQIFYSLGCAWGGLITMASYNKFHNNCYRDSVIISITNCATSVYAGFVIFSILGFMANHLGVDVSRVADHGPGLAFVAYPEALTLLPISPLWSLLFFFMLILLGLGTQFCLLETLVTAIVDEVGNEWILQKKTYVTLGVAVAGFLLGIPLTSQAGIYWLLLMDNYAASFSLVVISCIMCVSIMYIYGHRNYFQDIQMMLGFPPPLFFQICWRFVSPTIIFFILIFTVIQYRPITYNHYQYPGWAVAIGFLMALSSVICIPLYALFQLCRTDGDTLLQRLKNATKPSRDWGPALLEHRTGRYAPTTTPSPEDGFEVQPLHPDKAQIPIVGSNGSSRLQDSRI
Procedure, shortened: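 Cortical neurons from E18 rats were differentiated in vitro for 7, 11 or 18 days, then run as a scintillating-plate uptake assay: 20 min incubation, inhibitor 0.9–3000 nM in HBSS with 5 mM alanine, and 200 nM [3H]glycine (0.01 mCi/mL) with counting over 57 min. IC50s came from four-parameter fits per experiment and were then averaged.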

[1] = Phase I safety and tolerability; format: in vivo, human
Procedure, shortened: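 In a nonrandomised, open-label phase I study, healthy men received 5, 10, 25 or 50 mg once daily for 14 days, with CSF sampled through a lumbar catheter. Safety was scored as the number of subjects with adverse events and summarised descriptively.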

[2] = 5 mg once daily for 14 days (n = 6)
[3] = 10 mg once daily for 14 days (n = 6)
[4] = 25 mg once daily for 14 days (n = 8)
[5] = 50 mg once daily for 14 days (n = 5)
[6] = total on-treatment, all doses (n = 25)

## C[C@@H](Oc1ccc(S(C)(=O)=O)cc1C(=O)N1C[C@@H]2C[C@]2(c2cc(C(F)(F)F)on2)C1)C(F)(F)F [BI 425809]
GlyT1
  IC50: 5.2 ± 1.2 nM
[1]; [2]
  Abdominal pain, subjects with AE: 0 n (%)
  Back pain, subjects with AE: 3 (50.0) n (%)
  Catheter site pain, subjects with AE: 1 (16.7) n (%)
  Diarrhea, subjects with AE: 0 n (%)
  Dizziness, subjects with AE: 0 n (%)
  Dry mouth, subjects with AE: 0 n (%)
  Fatigue, subjects with AE: 0 n (%)
  Gingivitis, subjects with AE: 0 n (%)
  Muscle spasms, subjects with AE: 1 (16.7) n (%)
  Musculoskeletal stiffness, subjects with AE: 0 n (%)
  Nasopharyngitis, subjects with AE: 0 n (%)
  Nausea, subjects with AE: 1 (16.7) n (%)
  Neck pain, subjects with AE: 0 n (%)
  Paraesthesia, subjects with AE: 1 (16.7) n (%)
  Procedural headache, subjects with AE: 4 (66.7) n (%)
  Procedural pain, subjects with AE: 0 n (%)
  Somnolence, subjects with AE: 1 (16.7) n (%)
  Tension headache, subjects with AE: 0 n (%)
  Total with AEs (treatment-emergent): 5 (83.3) n (%)
  Upper abdominal pain, subjects with AE: 0 n (%)
  Vomiting, subjects with AE: 1 (16.7) n (%)
  Wound, subjects with AE: 0 n (%)
[1]; [3]
  Abdominal pain, subjects with AE: 0 n (%)
  Back pain, subjects with AE: 0 n (%)
  Catheter site pain, subjects with AE: 0 n (%)
  Diarrhea, subjects with AE: 0 n (%)
  Dizziness, subjects with AE: 1 (16.7) n (%)
  Dry mouth, subjects with AE: 0 n (%)
  Fatigue, subjects with AE: 0 n (%)
  Gingivitis, subjects with AE: 1 (16.7) n (%)
  Muscle spasms, subjects with AE: 0 n (%)
  Musculoskeletal stiffness, subjects with AE: 0 n (%)
  Nasopharyngitis, subjects with AE: 0 n (%)
  Nausea, subjects with AE: 2 (33.3) n (%)
  Neck pain, subjects with AE: 1 (16.7) n (%)
  Paraesthesia, subjects with AE: 0 n (%)
  Procedural headache, subjects with AE: 4 (66.7) n (%)
  Procedural pain, subjects with AE: 0 n (%)
  Somnolence, subjects with AE: 0 n (%)
  Tension headache, subjects with AE: 0 n (%)
  Total with AEs (treatment-emergent): 5 (83.3) n (%)
  Upper abdominal pain, subjects with AE: 0 n (%)
  Vomiting, subjects with AE: 1 (16.7) n (%)
  Wound, subjects with AE: 1 (16.7) n (%)
[1]; [4]
  Abdominal pain, subjects with AE: 1 (12.5) n (%)
  Back pain, subjects with AE: 4 (50.0) n (%)
  Catheter site pain, subjects with AE: 0 n (%)
  Diarrhea, subjects with AE: 1 (12.5) n (%)
  Dizziness, subjects with AE: 1 (12.5) n (%)
  Dry mouth, subjects with AE: 1 (12.5) n (%)
  Fatigue, subjects with AE: 1 (12.5) n (%)
  Gingivitis, subjects with AE: 0 n (%)
  Muscle spasms, subjects with AE: 0 n (%)
  Musculoskeletal stiffness, subjects with AE: 1 (12.5) n (%)
  Nasopharyngitis, subjects with AE: 0 n (%)
  Nausea, subjects with AE: 2 (25.0) n (%)
  Neck pain, subjects with AE: 1 (12.5) n (%)
  Paraesthesia, subjects with AE: 0 n (%)
  Procedural headache, subjects with AE: 5 (62.5) n (%)
  Procedural pain, subjects with AE: 1 (12.5) n (%)
  Somnolence, subjects with AE: 0 n (%)
  Tension headache, subjects with AE: 1 (12.5) n (%)
  Total with AEs (treatment-emergent): 8 (100.0) n (%)
  Upper abdominal pain, subjects with AE: 1 (12.5) n (%)
  Vomiting, subjects with AE: 2 (25.0) n (%)
  Wound, subjects with AE: 0 n (%)
[1]; [5]
  Abdominal pain, subjects with AE: 0 n (%)
  Back pain, subjects with AE: 1 (20.0) n (%)
  Catheter site pain, subjects with AE: 0 n (%)
  Diarrhea, subjects with AE: 0 n (%)
  Dizziness, subjects with AE: 0 n (%)
  Dry mouth, subjects with AE: 0 n (%)
  Fatigue, subjects with AE: 1 (20.0) n (%)
  Gingivitis, subjects with AE: 0 n (%)
  Muscle spasms, subjects with AE: 0 n (%)
  Musculoskeletal stiffness, subjects with AE: 0 n (%)
  Nasopharyngitis, subjects with AE: 1 (20.0) n (%)
  Nausea, subjects with AE: 0 n (%)
  Neck pain, subjects with AE: 1 (20.0) n (%)
  Paraesthesia, subjects with AE: 0 n (%)
  Procedural headache, subjects with AE: 3 (60.0) n (%)
  Procedural pain, subjects with AE: 0 n (%)
  Somnolence, subjects with AE: 0 n (%)
  Tension headache, subjects with AE: 0 n (%)
  Total with AEs (treatment-emergent): 4 (80.0) n (%)
  Upper abdominal pain, subjects with AE: 0 n (%)
  Vomiting, subjects with AE: 0 n (%)
  Wound, subjects with AE: 0 n (%)
[1]; healthy male volunteers, 5 to 50 mg for 14 days
  AEs of special interest, deaths, serious AEs on-treatment: no protocol‐specified AEs of special interest, deaths, or other serious AEs reported
[1]; healthy male volunteers, multiple oral doses 5 to 50 mg for 14 days
  Safety and tolerability (in words): safe and well tolerated; also recorded: generally well tolerated; also recorded: well tolerated, with no indication of safety concerns
[1]; of the 25 subjects treated (8 subjects)
  Subjects reporting back pain: 32.0%
[1]; of the 25 subjects treated (16 subjects)
  Subjects reporting procedural headache: 64.0%
[1]; of the 25 subjects treated (22 subjects)
  Subjects reporting at least one treatment-emergent AE: 88.0%
[1]; [6]
  Abdominal pain, subjects with AE: 1 (4.0) n (%)
  Back pain, subjects with AE: 8 (32.0) n (%)
  Catheter site pain, subjects with AE: 1 (4.0) n (%)
  Diarrhea, subjects with AE: 1 (4.0) n (%)
  Dizziness, subjects with AE: 2 (8.0) n (%)
  Dry mouth, subjects with AE: 1 (4.0) n (%)
  Fatigue, subjects with AE: 2 (8.0) n (%)
  Gingivitis, subjects with AE: 1 (4.0) n (%)
  Muscle spasms, subjects with AE: 1 (4.0) n (%)
  Musculoskeletal stiffness, subjects with AE: 1 (4.0) n (%)
  Nasopharyngitis, subjects with AE: 1 (4.0) n (%)
  Nausea, subjects with AE: 5 (20.0) n (%)
  Neck pain, subjects with AE: 3 (12.0) n (%)
  Paraesthesia, subjects with AE: 1 (4.0) n (%)
  Procedural headache, subjects with AE: 16 (64.0) n (%)
  Procedural pain, subjects with AE: 1 (4.0) n (%)
  Somnolence, subjects with AE: 1 (4.0) n (%)
  Tension headache, subjects with AE: 1 (4.0) n (%)
  Total with AEs (treatment-emergent): 22 (88.0) n (%)
  Upper abdominal pain, subjects with AE: 1 (4.0) n (%)
  Vomiting, subjects with AE: 4 (16.0) n (%)
  Wound, subjects with AE: 1 (4.0) n (%)
[1]; two subjects of 25 (5-mg and 10-mg dose groups), AEs not considered drug-related
  Subjects who discontinued due to AEs: 8.0%
